From paper PMC12023741 (RSC Advances, 2025) come the findings set out here.

In one data set the test system is HCT-116 cell line. In words: MTT assay, HCT-116. The format is cell-based. Conditions: for antitumor effect (in words): HCT-116, MTT assay, compared to DOX.
The next data set deals with MCF-7 cell line. In words: MTT assay, MCF-7. The format is cell-based. Conditions: for antitumor effect (in words): MCF-7, MTT assay, compared to DOX.
Data set [1] can be described thus: DPPH free radical scavenging. Conditions: read-out: DPPH scavenging activity IC50; stable DPPH radical; mean ± SE, n = 3. It is filed as biochemical. In short, it runs like this: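 Radical-scavenging capacity of the test compounds toward DPPH was measured by a modified Zheleva-Dimitrova procedure. Scavenging activity was recorded and IC50 values were derived from it. Data are mean ± SE, n = 3.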

The subject of another data set is HepG2 cell line. Nature of the data set: MTT assay, HepG2. The format is cell-based. Conditions: for antitumor effect (in words): HepG2, MTT assay, compared to DOX.
Data set [2] deals with WI-38 normal cells (human lung fibroblast). Nature of the data set: MTT assay, WI-38 normal cells. The format is cell-based.

Regarding `NC1=NN(c2ccccc2)C(=O)C1/N=N/c1ccc(C(=O)C=Cc2ccccc2)cc1` (stereo not drawn) [Compound 3a, 5-Amino-4-((E)-(4-cinnamoylphenyl)diazenyl)-2-phenyl-2,4-dihydro-3H-pyrazol-3-one], the “antitumor effect (in words)” value in the data set with HCT-116 cell line, in the data set with MCF-7 cell line and with HepG2 cell line was “impressive antitumor effects” throughout. Moreover, the IC50 in data set [1] was determined as 21.4 ± 0.17 µM.
Take `COc1cc(/C=C/C(=O)c2ccc(/N=N/C3C(=O)N(c4ccccc4)N=C3N)cc2)ccc1O` (stereo not drawn) [Compound 3b, 5-Amino-4-((E)-(4-((E)-3-(4-hydroxy-3-methoxyphenyl)acryloyl)phenyl)diazenyl)-2-phenyl-2,4-dihydro-3H-pyrazol-3-one]: the IC50 came out at 6.34 ± 0.5 µM with HCT-116 cell line (Homo sapiens, HCT-116); 3.92 ± 0.2 µM with MCF-7 cell line (Homo sapiens, MCF7); 19.95 ± 0.14 µM in data set [1]; 5.03 ± 0.4 µM in the data set on HepG2 cell line (Homo sapiens, HepG2). Further, the “cytotoxic effect on normal cells (in words)” value in data set [2] is listed as “safe toxic profile on normal cells”.
In the case of `NC1=NN(c2ccccc2)C(=O)C1/N=N/c1ccc(C(=O)/C=C/c2ccc(O)cc2)cc1` (stereo not drawn) [Compound 3c, 5-Amino-4-((E)-(4-((E)-3-(4-hydroxyphenyl)acryloyl)phenyl)diazenyl)-2-phenyl-2,4-dihydro-3H-pyrazol-3-one], the “antitumor effect (in words)” value in the data set on HCT-116 cell line, in the data set with MCF-7 cell line and in the data set on HepG2 cell line was “weak effect” in each case. In addition, the IC50 in data set [1] is 94.18 ± 0.45 µM.
In the case of `NC1=NN(c2ccccc2)C(=O)C1/N=N/c1ccc(C(=O)/C=C/c2ccccc2O)cc1` (stereo not drawn) [Compound 3d, 5-Amino-4-((E)-(4-((E)-3-(2-hydroxyphenyl)acryloyl)phenyl)diazenyl)-2-phenyl-2,4-dihydro-3H-pyrazol-3-one], the “antitumor effect (in words)” value in the data set on HCT-116 cell line, with MCF-7 cell line and with HepG2 cell line was “moderate effect” each time. The IC50 in data set [1] worked out at 48.59 ± 0.28 µM.
On to `CN(C)c1ccc(/C=C/C(=O)c2ccc(/N=N\C3C(=O)N(c4ccccc4)N=C3N)cc2)cc1` (stereo not drawn) [Compound 3e, 5-Amino-4-((Z)-(4-((E)-3-(4-(dimethylamino)phenyl)acryloyl)phenyl)diazenyl)-2-phenyl-2,4-dihydro-3H-pyrazol-3-one], for which the “antitumor effect (in words)” value with HCT-116 cell line, with MCF-7 cell line and with HepG2 cell line was “moderate effect” throughout. Besides, in data set [1], the IC50 worked out at 32.79 ± 0.21 µM.
For the molecule `NC1=NN(c2ccccc2)C(=O)C1/N=N/c1ccc(C(=O)C=Cc2ccco2)cc1` (stereo not drawn) [Compound 3f, (E)-3-Amino-4-((4-(3-(furan-2-yl)acryloyl)phenyl)diazenyl)-1-phenyl-1H-pyrazol-5(4H)-one], the “antitumor effect (in words)” value in the data set on HCT-116 cell line, with MCF-7 cell line and in the data set with HepG2 cell line was “impressive antitumor effects” in each case. The IC50 in data set [1] amounted to 27.25 ± 0.19 µM.
For the molecule `NC1=NN(c2ccccc2)C(=O)C1/N=N/c1ccc(C(=O)/C=C/C=C/c2ccccc2)cc1` (stereo not drawn) [Compound 3g, 5-Amino-2-phenyl-4-((E)-(4-((2E,4E)-5-phenylpenta-2,4-dienoyl)phenyl)diazenyl)-2,4-dihydro-3H-pyrazol-3-one], the “antitumor effect (in words)” value with HCT-116 cell line, in the data set on MCF-7 cell line and in the data set on HepG2 cell line was “weak effect” in each case. The IC50 in data set [1] came out at 73.63 ± 0.39 µM.
In the case of `O=C1O[C@H]([C@@H](O)CO)C(O)=C1O` [L-ascorbic acid, reference compound], the IC50 in data set [1] came to 16.81 ± 0.1 µM.
